Tested on: not listed separately
Experiment: Octanol- water partition coefficient was determined.

In order of falling Partition coefficient:
1. C[C@]12C=CC(=O)C=C1CC[C@@H]1[C@@H]2[C@@H](O)C[C@@]2(C)[C@H]1CC[C@]2(O)[C@H](O)C(=O)NCc1ccccc1  30
2. CCCNC(=O)[C@H](O)[C@@]1(O)CC[C@H]2[C@@H]3CCC4=CC(=O)C=C[C@]4(C)[C@H]3[C@@H](O)C[C@@]21C  26.7
3. CCCNC(=O)[C@@H](O)[C@@]1(O)CC[C@H]2[C@@H]3CCC4=CC(=O)C=C[C@]4(C)[C@H]3[C@@H](O)C[C@@]21C  16.3
4. CNC(=O)[C@H](O)[C@@]1(O)CC[C@H]2[C@@H]3CCC4=CC(=O)C=C[C@]4(C)[C@H]3[C@@H](O)C[C@@]21C  10

Tested on: Rattus norvegicus
Experiment: Tested for topical antiinflammatory activity in the croton oil ear edema assay
Format: functional
Parameters: concentration or dose not given beside the values
Procedure, shortened: (§1)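 Male Sprague–Dawley rats (100–200 g), acclimated 1 week. Baseline ear thickness was measured. Steroid at 0.75 mg/ear went to both ears, then 30 min later 50 μL 5% croton oil in acetone. Thickness was remeasured at 5 h. Mean change ± SEM, n=5; % inhibition vs vehicle controls, Student's t test.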

In order of rising Inhibition:
1. C[C@]12C=CC(=O)C=C1CC[C@@H]1[C@@H]2[C@@H](O)C[C@@]2(C)[C@H]1CC[C@]2(O)[C@H](O)C(=O)NCc1ccccc1  21.9%
2. CCCNC(=O)[C@@H](O)[C@@]1(O)CC[C@H]2[C@@H]3CCC4=CC(=O)C=C[C@]4(C)[C@H]3[C@@H](O)C[C@@]21C  23.6%
3. CCCNC(=O)[C@H](O)[C@@]1(O)CC[C@H]2[C@@H]3CCC4=CC(=O)C=C[C@]4(C)[C@H]3[C@@H](O)C[C@@]21C  31.9%
4. CNC(=O)[C@H](O)[C@@]1(O)CC[C@H]2[C@@H]3CCC4=CC(=O)C=C[C@]4(C)[C@H]3[C@@H](O)C[C@@]21C  33.5%

Organism: Rattus norvegicus
Experiment: Compound was evaluated for antiinflammatory activity in granuloma bioassay and measured as body weight gain
Format: functional
Procedure, shortened: (§2)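 Male Sprague–Dawley rats (100–200 g), acclimated 1 week under controlled lighting. Each rat got one cotton pellet (35 ± 1 mg) loaded with 2 mg steroid in acetone and one vehicle pellet; controls got two vehicle pellets. Rats were killed 7 days later. Readouts: thymus and adrenal weights, initial/final body weight, plasma corticosterone by 3H radioimmunoassay of cardiac blood. Mean ± SEM, n=6, Student's t test.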

In order of falling Body weight gain:
1. CCCNC(=O)[C@@H](O)[C@@]1(O)CC[C@H]2[C@@H]3CCC4=CC(=O)C=C[C@]4(C)[C@H]3[C@@H](O)C[C@@]21C  56.7 g
2. C[C@]12C=CC(=O)C=C1CC[C@@H]1[C@@H]2[C@@H](O)C[C@@]2(C)[C@H]1CC[C@]2(O)[C@H](O)C(=O)NCc1ccccc1  55.7 g
3. CNC(=O)[C@H](O)[C@@]1(O)CC[C@H]2[C@@H]3CCC4=CC(=O)C=C[C@]4(C)[C@H]3[C@@H](O)C[C@@]21C  46 g
4. CCCNC(=O)[C@H](O)[C@@]1(O)CC[C@H]2[C@@H]3CCC4=CC(=O)C=C[C@]4(C)[C@H]3[C@@H](O)C[C@@]21C  30.2 g

Organism: Rattus norvegicus
Experiment: Tested for inhibition of formation of granulation tissue around the cotton pellet untreated with steroid and expressed as net dry weight
Format: functional
Procedure, shortened: (§3)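 Male Sprague–Dawley rats (100–200 g). Before implantation, the right cotton pellet (35 ± 1 mg) received 2 mg steroid in acetone and the left pellet vehicle only; controls had two vehicle pellets. After 7 days, pellets with granulation tissue were dried at 60 °C for 48 h and weighed. Net dry weight, mean ± SEM, n=6; % inhibition vs vehicle group.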

In order of falling Net dry weight:
1. C[C@]12C=CC(=O)C=C1CC[C@@H]1[C@@H]2[C@@H](O)C[C@@]2(C)[C@H]1CC[C@]2(O)[C@H](O)C(=O)NCc1ccccc1  75.2 mg
2. CCCNC(=O)[C@@H](O)[C@@]1(O)CC[C@H]2[C@@H]3CCC4=CC(=O)C=C[C@]4(C)[C@H]3[C@@H](O)C[C@@]21C  48.3 mg
3. CCCNC(=O)[C@H](O)[C@@]1(O)CC[C@H]2[C@@H]3CCC4=CC(=O)C=C[C@]4(C)[C@H]3[C@@H](O)C[C@@]21C  46.6 mg
4. CNC(=O)[C@H](O)[C@@]1(O)CC[C@H]2[C@@H]3CCC4=CC(=O)C=C[C@]4(C)[C@H]3[C@@H](O)C[C@@]21C  40.8 mg

Organism: Rattus norvegicus
Experiment: Evaluated for antiinflammatory activity in granuloma bioassay and expressed as relative adrenal weight
Format: functional
Procedure, shortened: as §2

In order of falling Relative adrenal weight:
1. CCCNC(=O)[C@@H](O)[C@@]1(O)CC[C@H]2[C@@H]3CCC4=CC(=O)C=C[C@]4(C)[C@H]3[C@@H](O)C[C@@]21C  14 mg 100g-1
2. CNC(=O)[C@H](O)[C@@]1(O)CC[C@H]2[C@@H]3CCC4=CC(=O)C=C[C@]4(C)[C@H]3[C@@H](O)C[C@@]21C  14 mg 100g-1
3. CCCNC(=O)[C@H](O)[C@@]1(O)CC[C@H]2[C@@H]3CCC4=CC(=O)C=C[C@]4(C)[C@H]3[C@@H](O)C[C@@]21C  13.1 mg 100g-1
4. C[C@]12C=CC(=O)C=C1CC[C@@H]1[C@@H]2[C@@H](O)C[C@@]2(C)[C@H]1CC[C@]2(O)[C@H](O)C(=O)NCc1ccccc1  11.8 mg 100g-1

Organism: Rattus norvegicus
Experiment: Evaluated for antiinflammatory activity in granuloma bioassay and expressed as relative thymus weight
Format: functional
Procedure, shortened: as §2

In order of falling Relative thymus weight:
1. C[C@]12C=CC(=O)C=C1CC[C@@H]1[C@@H]2[C@@H](O)C[C@@]2(C)[C@H]1CC[C@]2(O)[C@H](O)C(=O)NCc1ccccc1  264.2 mg 100g-1
2. CCCNC(=O)[C@@H](O)[C@@]1(O)CC[C@H]2[C@@H]3CCC4=CC(=O)C=C[C@]4(C)[C@H]3[C@@H](O)C[C@@]21C  161.7 mg 100g-1
3. CNC(=O)[C@H](O)[C@@]1(O)CC[C@H]2[C@@H]3CCC4=CC(=O)C=C[C@]4(C)[C@H]3[C@@H](O)C[C@@]21C  116.4 mg 100g-1
4. CCCNC(=O)[C@H](O)[C@@]1(O)CC[C@H]2[C@@H]3CCC4=CC(=O)C=C[C@]4(C)[C@H]3[C@@H](O)C[C@@]21C  88.5 mg 100g-1

Organism: Rattus norvegicus
Experiment: Tested for inhibition of formation of granulation tissue around the cotton pellet treated with steroid and expressed as net dry weight
Format: functional
Procedure, shortened: as §3

In order of falling Net dry weight:
1. C[C@]12C=CC(=O)C=C1CC[C@@H]1[C@@H]2[C@@H](O)C[C@@]2(C)[C@H]1CC[C@]2(O)[C@H](O)C(=O)NCc1ccccc1  61.6 mg
2. CCCNC(=O)[C@@H](O)[C@@]1(O)CC[C@H]2[C@@H]3CCC4=CC(=O)C=C[C@]4(C)[C@H]3[C@@H](O)C[C@@]21C  33.4 mg
3. CCCNC(=O)[C@H](O)[C@@]1(O)CC[C@H]2[C@@H]3CCC4=CC(=O)C=C[C@]4(C)[C@H]3[C@@H](O)C[C@@]21C  23.9 mg
4. CNC(=O)[C@H](O)[C@@]1(O)CC[C@H]2[C@@H]3CCC4=CC(=O)C=C[C@]4(C)[C@H]3[C@@H](O)C[C@@]21C  18.9 mg

Tested on: Rattus norvegicus
Experiment: Tested for topical antiinflammatory activity in the croton oil ear edema assay and was expressed as mean change in ear thickness of rats
Format: functional
Procedure, shortened: as §1

In order of rising Mean change:
1. CNC(=O)[C@H](O)[C@@]1(O)CC[C@H]2[C@@H]3CCC4=CC(=O)C=C[C@]4(C)[C@H]3[C@@H](O)C[C@@]21C  0.307 mm
2. CCCNC(=O)[C@H](O)[C@@]1(O)CC[C@H]2[C@@H]3CCC4=CC(=O)C=C[C@]4(C)[C@H]3[C@@H](O)C[C@@]21C  0.311 mm
3. CCCNC(=O)[C@@H](O)[C@@]1(O)CC[C@H]2[C@@H]3CCC4=CC(=O)C=C[C@]4(C)[C@H]3[C@@H](O)C[C@@]21C  0.353 mm
4. C[C@]12C=CC(=O)C=C1CC[C@@H]1[C@@H]2[C@@H](O)C[C@@]2(C)[C@H]1CC[C@]2(O)[C@H](O)C(=O)NCc1ccccc1  0.361 mm

Organism: Rattus norvegicus
Experiment: Tested for inhibition of formation of granulation tissue around the cotton pellet treated with steroid
Format: functional
Parameters: concentration or dose not given beside the values
Procedure, shortened: as §3

In order of rising Inhibition:
1. C[C@]12C=CC(=O)C=C1CC[C@@H]1[C@@H]2[C@@H](O)C[C@@]2(C)[C@H]1CC[C@]2(O)[C@H](O)C(=O)NCc1ccccc1  20.9%
2. CCCNC(=O)[C@@H](O)[C@@]1(O)CC[C@H]2[C@@H]3CCC4=CC(=O)C=C[C@]4(C)[C@H]3[C@@H](O)C[C@@]21C  57.1%
3. CCCNC(=O)[C@H](O)[C@@]1(O)CC[C@H]2[C@@H]3CCC4=CC(=O)C=C[C@]4(C)[C@H]3[C@@H](O)C[C@@]21C  69.3%
4. CNC(=O)[C@H](O)[C@@]1(O)CC[C@H]2[C@@H]3CCC4=CC(=O)C=C[C@]4(C)[C@H]3[C@@H](O)C[C@@]21C  75.5%

Organism: Rattus norvegicus
Experiment: Compound was evaluated for antiinflammatory activity in granuloma bioassay and measured as plasma corticosterone weight
Format: functional, organism-based
Procedure, shortened: as §2

In order of rising Plasma corticosterone:
1. CCCNC(=O)[C@@H](O)[C@@]1(O)CC[C@H]2[C@@H]3CCC4=CC(=O)C=C[C@]4(C)[C@H]3[C@@H](O)C[C@@]21C  164 ng/mL
2. CCCNC(=O)[C@H](O)[C@@]1(O)CC[C@H]2[C@@H]3CCC4=CC(=O)C=C[C@]4(C)[C@H]3[C@@H](O)C[C@@]21C  236 ng/mL
3. C[C@]12C=CC(=O)C=C1CC[C@@H]1[C@@H]2[C@@H](O)C[C@@]2(C)[C@H]1CC[C@]2(O)[C@H](O)C(=O)NCc1ccccc1  298 ng/mL
4. CNC(=O)[C@H](O)[C@@]1(O)CC[C@H]2[C@@H]3CCC4=CC(=O)C=C[C@]4(C)[C@H]3[C@@H](O)C[C@@]21C  321 ng/mL

Organism: Rattus norvegicus
Experiment: Tested for inhibition of formation of granulation tissue around the cotton pellet untreated with steroid
Format: functional
Parameters: concentration or dose not given beside the values
Procedure, shortened: as §3

In order of falling Inhibition:
1. CNC(=O)[C@H](O)[C@@]1(O)CC[C@H]2[C@@H]3CCC4=CC(=O)C=C[C@]4(C)[C@H]3[C@@H](O)C[C@@]21C  48.6%
2. CCCNC(=O)[C@H](O)[C@@]1(O)CC[C@H]2[C@@H]3CCC4=CC(=O)C=C[C@]4(C)[C@H]3[C@@H](O)C[C@@]21C  41.2%
3. CCCNC(=O)[C@@H](O)[C@@]1(O)CC[C@H]2[C@@H]3CCC4=CC(=O)C=C[C@]4(C)[C@H]3[C@@H](O)C[C@@]21C  39.1%
4. C[C@]12C=CC(=O)C=C1CC[C@@H]1[C@@H]2[C@@H](O)C[C@@]2(C)[C@H]1CC[C@]2(O)[C@H](O)C(=O)NCc1ccccc1  5.2%

— ChEMBL document CHEMBL1123844, “Synthesis of new antiinflammatory steroidal 20-carboxamides: (20R)- and (20S)-21-(N-substituted amino)-11 beta,17,20-trihydroxy-3,21-dioxo-1,4- pregnadiene” (J Med Chem, 1987)
